Data as given in ChEMBL document CHEMBL4480385, “Design, synthesis and molecular docking studies of novel N-arylsulfonyl-benzimidazoles with anti Trypanosoma cruzi activity” (Eur J Med Chem, 2019).
Blank lines part the entries; values can stand above or below the molecule they belong to.

How the values were obtained:
[1] = Inhibition of Trypanosoma cruzi apoenzyme form of PFK
[2] = Selectivity index, ratio of IC50 for African green monkey Vero cells to IC50 for Trypanosoma cruzi IRHOD/CO/2008/SN3 epimastigotes; format: toxicity; details: read-out: Ratio IC50
Vero = assay: Cytotoxicity against African green monkey Vero cells after 72 hrs by propidium iodide/fluorescein diacetate staining based flow cytometry; format: cell-based; details: Chlorocebus sabaeus
Trypanosoma cruzi [3] = assay: Potency index, ratio benznidazole IC50 to test compound IC50 for anti-trypanosomal activity against Trypanosoma cruzi IRHOD/CO/2008/SN3 epimastigotes; format: functional
In short: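 Epimastigotes of the SN3 strain were grown in TLM with 10% inactivated FBS at 28 °C in air. Compounds or benznidazole, dissolved in PEG:EtOH (7:3), were added at final levels of 1, 10, 25 and 50 and left for 72 h. Parasites were counted by haemocytometer. IC50 for 50% growth inhibition was fitted by PROBIT, and values are the mean of three experiments.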

Trypanosoma cruzi [4] = assay: Anti-trypanosomal activity against Trypanosoma cruzi IRHOD/CO/2008/SN3 epimastigotes after 72 hrs by Neubauer hemocytometric method; format: functional, organism-based; details: IRHOD/CO/2008/SN3, 72 h
[5] = Inhibition of Trypanosoma cruzi holoenzyme form of PFK
Trypanosoma cruzi [6] = assay: Inhibition of PFK in Trypanosoma cruzi IRHOD/CO/2008/SN3 epimastigotes assessed as change in pyruvate excretion at IC25 after 96 hrs by 1H NMR analysis relative to control; parameters: scale not given: the % may be the effect or the level left
In short: (§1)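 SN3 epimastigotes (starting at 5 × 10⁵ cells/mL) were incubated with compound for 96 h at 28 °C, alongside drug-free control cultures. Cells were pelleted at 400 g for 10 min. Excreted end products in the supernatant were identified and quantified by ¹H NMR against a DSS reference signal, and compared with the controls.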

Trypanosoma cruzi [7] = assay: Inhibition of PFK in Trypanosoma cruzi IRHOD/CO/2008/SN3 epimastigotes assessed as change in D-lactate excretion at IC25 after 96 hrs by 1H NMR analysis relative to control; parameters: scale not given: the % may be the effect or the level left; in short: as §1
[8] = Selectivity index, ratio of IC50 for African green monkey Vero cells to IC50 for Trypanosoma cruzi IRHOD/CO/2008/SN3 amastigotes infected in African green monkey Vero cells; format: toxicity; details: read-out: Ratio IC50
Trypanosoma cruzi [9] = assay: Inhibition of PFK in Trypanosoma cruzi IRHOD/CO/2008/SN3 epimastigotes assessed as change in L-alanine excretion at IC25 after 96 hrs by 1H NMR analysis relative to control; parameters: scale not given: the % may be the effect or the level left; in short: as §1
Trypanosoma cruzi [10] = assay: Anti-trypanosomal activity against Trypanosoma cruzi IRHOD/CO/2008/SN3 amastigotes infected in African green monkey Vero cells after 72 hrs by Giemsa-staining based microscopic analysis; format: functional, organism-based; details: IRHOD/CO/2008/SN3, Vero
Trypanosoma cruzi [11] = assay: Inhibition of PFK in Trypanosoma cruzi IRHOD/CO/2008/SN3 epimastigotes assessed as change in succinate excretion at IC25 after 96 hrs by 1H NMR analysis relative to control; parameters: scale not given: the % may be the effect or the level left; in short: as §1
Trypanosoma cruzi [12] = assay: Inhibition of PFK in Trypanosoma cruzi IRHOD/CO/2008/SN3 epimastigotes assessed as change in acetate excretion at IC25 after 96 hrs by 1H NMR analysis relative to control; parameters: scale not given: the % may be the effect or the level left; in short: as §1
Trypanosoma cruzi [13] = assay: Potency index, ratio benznidazole IC50 to test compound IC50 for anti-trypanosomal activity against Trypanosoma cruzi IRHOD/CO/2008/SN3 amastigotes infected in African green monkey Vero cells; format: functional
In short: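 Vero cells were grown in RPMI with 10% inactivated FBS at 37 °C in 5% CO2. They were seeded at 1 × 10⁴ cells/well on coverslips, cultured for 2 days, then infected with metacyclic T. cruzi at 10:1 for 24 h and washed. Compounds at 1, 10, 25 and 50 were added for 72 h. Amastigotes in methanol-fixed, Giemsa-stained preparations were counted against untreated cultures.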

Compound: CC(C)(C)c1ccc(S(=O)(=O)n2cnc3ccccc32)cc1
pIC50 [1]: 3.48
selectivity ratio [2]: 22.5
IC50 (Vero): 68.5 µM
Ratio IC50 (Trypanosoma cruzi [3]): 3 - 5
IC50 (Trypanosoma cruzi [4]): 3 µM

Compound: O=S(=O)(c1ccc(Cl)cc1)n1cnc2ccccc21
pIC50 [1]: 4.23
selectivity ratio [2]: 7.3
IC50 (Vero): 122 µM
IC50 (Trypanosoma cruzi [4]): 16.8 µM

Compound: O=[N+]([O-])c1ccccc1S(=O)(=O)n1cnc2ccccc21
pIC50 [1]: 3.74
selectivity ratio [2]: 22
IC50 (Vero): 120 µM
Ratio IC50 (Trypanosoma cruzi [3]): 3 - 5
IC50 (Trypanosoma cruzi [4]): 5.5 µM

Compound: O=S(=O)(c1ccccc1)n1cnc2ccccc21
Activity (Trypanosoma cruzi [6]): -13.4%
Activity (Trypanosoma cruzi [7]): 16.4%
pIC50 [1]: 3.95
selectivity ratio [2]: 196
IC50 (Vero): 1770 µM
selectivity ratio [8]: 47.3
Activity (Trypanosoma cruzi [9]): -3.24%
IC50 (Trypanosoma cruzi [10]): 37.3 µM
Activity (Trypanosoma cruzi [11]): -16%
IC50 (Trypanosoma cruzi [4]): 9 µM
Activity (Trypanosoma cruzi [12]): 3.31%

Compound: Cc1cc(NS(=O)(=O)c2ccc(NCCc3ccc(Cl)c(Cl)c3)cc2)no1
pIC50 [1]: 4.21
pIC50 [5]: 4.21

Compound: Cc1cc(NS(=O)(=O)c2ccc(NC(=O)Cc3ccc(C)c(F)c3)cc2)no1
pIC50 [1]: 3.81
pIC50 [5]: 3.81

Compound: O=S(=O)(c1ccc(C(F)(F)F)cc1)n1cnc2ccccc21
Activity (Trypanosoma cruzi [6]): 10.6%
Activity (Trypanosoma cruzi [7]): 25.8%
pIC50 [1]: 3.79
selectivity ratio [2]: 74.8
IC50 (Vero): 460 µM
selectivity ratio [8]: 19.2
Activity (Trypanosoma cruzi [9]): 9.92%
IC50 (Trypanosoma cruzi [10]): 24 µM
Activity (Trypanosoma cruzi [11]): -7.22%
IC50 (Trypanosoma cruzi [4]): 6.2 µM
Activity (Trypanosoma cruzi [12]): 11.8%

Compound: Cc1cc(NS(=O)(=O)c2ccc(NC(=O)Cc3ccc(C)c(C)c3)cc2)no1
pIC50 [1]: 3.81
pIC50 [5]: 3.81

Compound: Cc1cc(NS(=O)(=O)c2ccc(N(C)C(=O)Cc3ccc(Cl)c(Cl)c3)cc2)no1
pIC50 [1]: 3.16
pIC50 [5]: 3.06

Compound: O=[N+]([O-])c1cccc(S(=O)(=O)n2cnc3ccccc32)c1
Activity (Trypanosoma cruzi [6]): -30.2%
Activity (Trypanosoma cruzi [7]): -3.97%
pIC50 [1]: 3.66
selectivity ratio [2]: 141
IC50 (Vero): 648 µM
selectivity ratio [8]: 40.6
Ratio IC50 (Trypanosoma cruzi [3]): 3 - 5
Activity (Trypanosoma cruzi [9]): -22.7%
IC50 (Trypanosoma cruzi [10]): 15.9 µM
Activity (Trypanosoma cruzi [11]): -33.2%
IC50 (Trypanosoma cruzi [4]): 4.6 µM
Activity (Trypanosoma cruzi [12]): -16.6%

Compound: Cc1cc(NS(=O)(=O)C2CCN(C(=O)Cc3ccc(Cl)c(Cl)c3)CC2)no1
pIC50 [1]: 4.16
pIC50 [5]: 4.16

Compound: Cc1cc(NS(=O)(=O)c2ccc(NC(=O)Cc3ccc(Cl)cc3Cl)cc2)no1
pIC50 [1]: 4.21
pIC50 [5]: 4.21

Compound: O=S(=O)(c1cccc(C(F)(F)F)c1)n1cnc2ccccc21
pIC50 [1]: 4.14
selectivity ratio [2]: 4.3
IC50 (Vero): 59.8 µM
IC50 (Trypanosoma cruzi [4]): 13.9 µM

Compound: Cc1cc(NS(=O)(=O)c2ccc(NC(=O)Cc3ccc4ccccc4c3)cc2)no1
pIC50 [1]: 3.31
pIC50 [5]: 3.26

Compound: CC(=O)Nc1ccc(S(=O)(=O)n2cnc3ccccc32)cc1
Activity (Trypanosoma cruzi [6]): 2.38%
Activity (Trypanosoma cruzi [7]): 25.5%
pIC50 [1]: 3.86
selectivity ratio [2]: 65.4
IC50 (Vero): 468 µM
Ratio IC50 (Trypanosoma cruzi [13]): 2
selectivity ratio [8]: 45.9
Activity (Trypanosoma cruzi [9]): 6.8%
IC50 (Trypanosoma cruzi [10]): 10.1 µM
Activity (Trypanosoma cruzi [11]): 28.3%
IC50 (Trypanosoma cruzi [4]): 7.2 µM
Activity (Trypanosoma cruzi [12]): 12.3%

Compound: Cc1cc(C)c(C)c(S(=O)(=O)n2cnc3ccccc32)c1C
Activity (Trypanosoma cruzi [6]): 10.9%
Activity (Trypanosoma cruzi [7]): 26.4%
pIC50 [1]: 3.34
selectivity ratio [2]: 91.7
IC50 (Vero): 205 µM
selectivity ratio [8]: 10.8
Ratio IC50 (Trypanosoma cruzi [3]): 3 - 5
Activity (Trypanosoma cruzi [9]): 10.4%
IC50 (Trypanosoma cruzi [10]): 19 µM
Activity (Trypanosoma cruzi [11]): -7.22%
IC50 (Trypanosoma cruzi [4]): 2.2 µM
Activity (Trypanosoma cruzi [12]): 12%

Compound: Cc1cc(NS(=O)(=O)c2ccc(NC(=O)C(C)(C)c3ccc(Cl)c(Cl)c3)cc2)no1
pIC50 [1]: 4.56
pIC50 [5]: 4.56

Compound: Cc1cc(NS(=O)(=O)c2ccc(C(=O)NCc3ccc(Cl)c(Cl)c3)cc2)no1
pIC50 [1]: 3.51
pIC50 [5]: 3.51

Compound: CC(=O)c1ccc(S(=O)(=O)n2cnc3ccccc32)cc1
pIC50 [1]: 4.43
selectivity ratio [2]: 24.5
IC50 (Vero): 656 µM
IC50 (Trypanosoma cruzi [4]): 26.8 µM

Compound: O=[N+]([O-])c1ccc(S(=O)(=O)n2cnc3ccccc32)cc1
pIC50 [1]: 3.41
selectivity ratio [2]: 135
IC50 (Vero): 347 µM
Ratio IC50 (Trypanosoma cruzi [3]): 3 - 5
IC50 (Trypanosoma cruzi [4]): 2.6 µM

Compound: O=S(=O)(c1ccc(Br)cc1)n1cnc2ccccc21
pIC50 [1]: 4.37
selectivity ratio [2]: 50.5
IC50 (Vero): 1190 µM
selectivity ratio [8]: 33.3
IC50 (Trypanosoma cruzi [10]): 35.7 µM
IC50 (Trypanosoma cruzi [4]): 23.5 µM

Compound: Cc1cc(NS(=O)(=O)c2ccc(NC(=O)c3ccc(Cl)c(Cl)c3)cc2)no1
pIC50 [1]: 4.31
pIC50 [5]: 4.31

Compound: Cc1cc(NS(=O)(=O)c2ccc(NC(=O)Cc3ccccc3)cc2)no1
pIC50 [1]: 4.31
pIC50 [5]: 4.31

Compound: Cc1ccc(S(=O)(=O)n2cnc3ccccc32)cc1
pIC50 [1]: 4.38
selectivity ratio [2]: 4.5
IC50 (Vero): 108 µM
IC50 (Trypanosoma cruzi [4]): 23.8 µM

Compound: COc1ccc(CC(=O)Nc2ccc(S(=O)(=O)Nc3cc(C)on3)cc2)cc1C
pIC50 [1]: 4.31
pIC50 [5]: 4.31

Other lines, results leading:

pIC50 [1]: 4.11
pIC50 [5]: 4.11
Compound: CN(C)c1cccc(NS(=O)(=O)c2ccc(NC(=O)Cc3ccc(Cl)c(Cl)c3)cc2)c1

pIC50 [1]: 3.06
pIC50 [5]: 2.96
Compound: Cc1cc(NS(=O)(=O)c2ccc(NC(=O)Cc3ccc(Cl)c(Cl)c3)cc2)n(C)n1

pIC50 [1]: 4.06
pIC50 [5]: 4.06
Compound: Cc1cc(NS(=O)(=O)c2ccc(NC(=O)CCc3ccc(Cl)c(Cl)c3)cc2)no1

pIC50 [1]: 2.11
pIC50 [5]: 2.11
Compound: O=C(Cc1ccc(Cl)c(Cl)c1)Nc1ccc(S(=O)(=O)Nc2ccon2)cc1

pIC50 [1]: 2.23
pIC50 [5]: 2.23
Compound: O=C(Cc1ccc(F)c(Cl)c1)Nc1ccc(S(=O)(=O)Nc2nncs2)cc1

pIC50 [1]: 1.61
pIC50 [5]: 1.61
Compound: O=C(Cc1ccc(Cl)c(Cl)c1)Nc1ccc(S(=O)(=O)Nc2nccs2)cc1

pIC50 [1]: 2.07
pIC50 [5]: 2.07
Compound: O=C(Cc1ccc(F)c(Cl)c1)Nc1ccc(S(=O)(=O)Nc2nccs2)cc1

pIC50 [1]: 4.21
pIC50 [5]: 4.21
Compound: O=C(Cc1ccc(Cl)c(Cl)c1)Nc1ccc(S(=O)(=O)Nc2ccccc2)cc1

pIC50 [1]: 3.26
pIC50 [5]: 3.16
Compound: O=C(Cc1ccc(Cl)c(Cl)c1)Nc1ccc(S(=O)(=O)Nc2cccc(O)c2)cc1

pIC50 [1]: 1.72
pIC50 [5]: 1.72
Compound: O=C(Cc1ccc(Cl)c(Cl)c1)Nc1ccc(S(=O)(=O)Nc2nncs2)cc1

pIC50 [1]: 3.66
pIC50 [5]: 3.66
Compound: Cc1cc(NS(=O)(=O)Cc2ccc(NC(=O)Cc3ccc(Cl)c(Cl)c3)cc2)no1

pIC50 [1]: 2.66
pIC50 [5]: 2.66
Compound: Cc1cc(NS(=O)(=O)c2ccc(NC(=O)Cc3ccc(F)c(Cl)c3)cc2)no1

pIC50 [1]: 2.36
pIC50 [5]: 2.36
Compound: Cc1cc(NS(=O)(=O)c2ccc(NC(=O)Cc3ccc(Cl)c(Cl)c3)cc2)no1

pIC50 [1]: 3.21
pIC50 [5]: 3.11
Compound: Cc1cc(NS(=O)(=O)c2ccc(NC(=O)Cc3ccc(Cl)cc3)cc2)no1

pIC50 [1]: 4.21
pIC50 [5]: 4.21
Compound: Cc1cc(NS(=O)(=O)c2cccc(NC(=O)Cc3ccc(Cl)c(Cl)c3)c2)no1

pIC50 [1]: 3.41
pIC50 [5]: 3.41
Compound: Cc1cc(N(C)S(=O)(=O)c2ccc(NC(=O)Cc3ccc(Cl)c(Cl)c3)cc2)no1

pIC50 [1]: 2.86
pIC50 [5]: 2.86
Compound: O=C(Cc1ccc(Cl)c(Cl)c1)Nc1ccc(S(=O)(=O)Nc2cc[nH]n2)cc1

pIC50 [1]: 2.96
pIC50 [5]: 2.86
Compound: Cc1cc(NS(=O)(=O)c2ccc(NC(=O)Cc3ccc(Cl)c(C(F)(F)F)c3)cc2)no1

pIC50 [1]: 3.46
pIC50 [5]: 3.46
Compound: Cc1cc(NS(=O)(=O)c2ccc(NC(=O)Cc3cccc(Cl)c3)cc2)no1

pIC50 [1]: 2.81
pIC50 [5]: 2.81
Compound: Cc1cc(NS(=O)(=O)c2ccc(NC(=O)Cc3ccc(Cl)c(F)c3)cc2)no1
